Laboratory results: ChEMBL document CHEMBL1147862, “Studies on synthesis and pharmacological activities of 3,6-disubstituted-1,2,4-triazolo[3,4-b]-1,3,4-thiadiazoles and their dihydro analogues” (2007)

Legend:
Type in all cases: functional
Aspergillus niger [1] = assay: Antifungal activity against Aspergillus niger at 20 ug/ml by paper disc method; conditions: read-out: IZ
Aspergillus niger [2] = assay: Antifungal activity against Aspergillus niger at 10 ug/ml by paper disc method; conditions: read-out: IZ
Mus musculus [3] = assay: Analgesic activity in Swiss mouse assessed as increase in reaction time at 20 mg/kg, po after 90 mins by Eddy's hot plate technique
Procedure, shortened: (§1)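 Swiss mice of either sex, 25–35 g, placed one at a time on a hot plate held at 55 °C. End point is paw licking or jumping, whichever comes first, with a 15 s cut-off to avoid paw injury. Reaction time is recorded and reported as percent increase in reaction time.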

Mus musculus [4] = assay: Analgesic activity in Swiss mouse assessed as increase in reaction time at 20 mg/kg, po after 60 mins by Eddy's hot plate technique; procedure, shortened: as §1
Candida albicans [5] = assay: Antifungal activity against Candida albicans at 30 ug/ml by paper disc method; conditions: read-out: IZ
Escherichia coli [6] = assay: Antibacterial activity against Escherichia coli at 30 ug/ml by agar plate diffusion technique; conditions: read-out: IZ
Rattus norvegicus [7] = assay: Antiinflammatory activity in Wistar Albino rat assessed as inhibition of carrageenan-induced paw oedema at 20 mg/kg after 1 hr relative to control
Procedure, shortened: (§2)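 Wistar albino rats, 150–200 g, six per group, dosed orally with a 20 mg/kg suspension; control gets 0.1 ml 1% gum acacia. After 30 min, 0.1 ml 1% carrageenan in saline is injected subplantar into the right hind paw. Paw volume is read by plethysmograph at 0–4 h. Inhibition = 100(1 − Vtest/Vcontrol) on mean volume increase.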

Pseudomonas aeruginosa [8] = assay: Antibacterial activity against Pseudomonas aeruginosa at 10 ug/ml by agar plate diffusion technique; conditions: read-out: IZ
Pseudomonas aeruginosa [9] = assay: Antibacterial activity against Pseudomonas aeruginosa at 30 ug/ml by agar plate diffusion technique; conditions: read-out: IZ
Mus musculus [10] = assay: Analgesic activity in Swiss mouse assessed as increase in reaction time at 20 mg/kg, po after 30 mins by Eddy's hot plate technique; procedure, shortened: as §1
Rattus norvegicus [11] = assay: Antiinflammatory activity in Wistar Albino rat assessed as inhibition of carrageenan-induced paw oedema at 20 mg/kg after 4 hrs relative to control; procedure, shortened: as §2
Candida albicans [12] = assay: Antifungal activity against Candida albicans at 10 ug/ml by paper disc method; conditions: read-out: IZ
Aspergillus niger [13] = assay: Antifungal activity against Aspergillus niger at 30 ug/ml by paper disc method; conditions: read-out: IZ
Staphylococcus aureus [14] = assay: Antibacterial activity against Staphylococcus aureus at 10 ug/ml by agar plate diffusion technique; conditions: read-out: IZ
Bacillus subtilis [15] = assay: Antibacterial activity against Bacillus subtilis at 30 ug/ml by agar plate diffusion technique; conditions: read-out: IZ
Staphylococcus aureus [16] = assay: Antibacterial activity against Staphylococcus aureus at 30 ug/ml by agar plate diffusion technique; conditions: read-out: IZ
Candida albicans [17] = assay: Antifungal activity against Candida albicans at 20 ug/ml by paper disc method; conditions: read-out: IZ
Pseudomonas aeruginosa [18] = assay: Antibacterial activity against Pseudomonas aeruginosa at 20 ug/ml by agar plate diffusion technique; conditions: read-out: IZ
Staphylococcus aureus [19] = assay: Antibacterial activity against Staphylococcus aureus at 20 ug/ml by agar plate diffusion technique; conditions: read-out: IZ
Escherichia coli [20] = assay: Antibacterial activity against Escherichia coli at 20 ug/ml by agar plate diffusion technique; conditions: read-out: IZ
Rattus norvegicus [21] = assay: Antiinflammatory activity in Wistar Albino rat assessed as inhibition of carrageenan-induced paw oedema at 20 mg/kg after 3 hrs relative to control; procedure, shortened: as §2
Escherichia coli [22] = assay: Antibacterial activity against Escherichia coli at 10 ug/ml by agar plate diffusion technique; conditions: read-out: IZ
Bacillus subtilis [23] = assay: Antibacterial activity against Bacillus subtilis at 20 ug/ml by agar plate diffusion technique; conditions: read-out: IZ
Rattus norvegicus [24] = assay: Antiinflammatory activity in Wistar Albino rat assessed as inhibition of carrageenan-induced paw oedema at 20 mg/kg after 2 hrs relative to control; procedure, shortened: as §2
Bacillus subtilis [25] = assay: Antibacterial activity against Bacillus subtilis at 10 ug/ml by agar plate diffusion technique; conditions: read-out: IZ

| SMILES | zone of inhibition at 20 µg/mL (Aspergillus niger [1]) | zone of inhibition at 10 µg/mL (Aspergillus niger [2]) | Activity (Mus musculus [3]) | Activity (Mus musculus [4]) | zone of inhibition at 30 µg/mL (Candida albicans [5]) | zone of inhibition at 30 µg/mL (Escherichia coli [6]) | inhibition in vivo at 20 mg/kg (Rattus norvegicus [7]) | zone of inhibition at 10 µg/mL (Pseudomonas aeruginosa [8]) | zone of inhibition at 30 µg/mL (Pseudomonas aeruginosa [9]) | Activity (Mus musculus [10]) | inhibition in vivo at 20 mg/kg (Rattus norvegicus [11]) | zone of inhibition at 10 µg/mL (Candida albicans [12]) | zone of inhibition at 30 µg/mL (Aspergillus niger [13]) | zone of inhibition at 10 µg/mL (Staphylococcus aureus [14]) | zone of inhibition at 30 µg/mL (Bacillus subtilis [15]) | zone of inhibition at 30 µg/mL (Staphylococcus aureus [16]) | zone of inhibition at 20 µg/mL (Candida albicans [17]) | zone of inhibition at 20 µg/mL (Pseudomonas aeruginosa [18]) | zone of inhibition at 20 µg/mL (Staphylococcus aureus [19]) | zone of inhibition at 20 µg/mL (Escherichia coli [20]) | also measured |
| --- | --- | --- | --- | --- | --- | --- | --- | --- | --- | --- | --- | --- | --- | --- | --- | --- | --- | --- | --- | --- | --- |
| COc1ccc(Cl)c(-c2nnc3sc(-c4ccnc(F)c4)nn23)c1 | 12.6 mm | 6.68 mm | 20.34% | 11.35% | 21.7 mm | 19.7 mm | 18.5% | 8.68 mm | 19.5 mm | 4.12% | 28.1% | 7.68 mm | 20.5 mm | 7.29 mm | 19.2 mm | 19.2 mm | 14.5 mm | 14.9 mm | 14.1 mm | 14.7 mm | inhibition in vivo at 20 mg/kg (Rattus norvegicus [21]): 25.9%; zone of inhibition at 10 µg/mL (Escherichia coli [22]): 8.1 mm; zone of inhibition at 20 µg/mL (Bacillus subtilis [23]): 14.1 mm; inhibition in vivo at 20 mg/kg (Rattus norvegicus [24]): 24.6%; zone of inhibition at 10 µg/mL (Bacillus subtilis [25]): 7.78 mm |
| COc1ccc(Cl)c(-c2nnc3sc(-c4cc(O)nc(O)c4)nn23)c1 | 8.06 mm | 4.82 mm | 26.14% | 15.18% | 15 mm | 13.2 mm | 8.35% | 4.84 mm | 13.3 mm | 5.68% | 23.4% | 4.14 mm | 13.6 mm | 4.57 mm | 13.8 mm | 13.7 mm | 7.15 mm | 9.06 mm | 8.82 mm | 8 mm | inhibition in vivo at 20 mg/kg (Rattus norvegicus [21]): 21%; zone of inhibition at 10 µg/mL (Escherichia coli [22]): 4.18 mm; zone of inhibition at 20 µg/mL (Bacillus subtilis [23]): 8.38 mm; inhibition in vivo at 20 mg/kg (Rattus norvegicus [24]): 14.2%; zone of inhibition at 10 µg/mL (Bacillus subtilis [25]): 4.7 mm |
| COc1ccc(Cc2nnc3sc(-c4cc(C)nc5ccccc45)nn23)cc1OC | 13 mm | 6.25 mm | 20.14% | 11.05% | 17.5 mm | 16 mm | 10.2% | 5.26 mm | 16.1 mm | 5.96% | 24.9% | 5.48 mm | 16.7 mm | 6.72 mm | 16.1 mm | 16.6 mm | 12 mm | 10.1 mm | 11.7 mm | 8.8 mm | inhibition in vivo at 20 mg/kg (Rattus norvegicus [21]): 21.2%; zone of inhibition at 10 µg/mL (Escherichia coli [22]): 5.25 mm; zone of inhibition at 20 µg/mL (Bacillus subtilis [23]): 10.2 mm; inhibition in vivo at 20 mg/kg (Rattus norvegicus [24]): 13.2%; zone of inhibition at 10 µg/mL (Bacillus subtilis [25]): 6.29 mm |
| COc1ccc2[nH]c(C)c(Cc3nn4c(Cc5ccc(OC)c(OC)c5)nnc4s3)c2c1 | 7.58 mm | 4.9 mm | 29.04% | 27.82% | 12.1 mm | 12.4 mm | 10.5% | 4.04 mm | 12.6 mm | 19.23% | 28.4% | 4.62 mm | 10.8 mm | 4.06 mm | 12.3 mm | 12 mm | 8.02 mm | 7.42 mm | 8.08 mm | 7.42 mm | inhibition in vivo at 20 mg/kg (Rattus norvegicus [21]): 21.4%; zone of inhibition at 10 µg/mL (Escherichia coli [22]): 4.48 mm; zone of inhibition at 20 µg/mL (Bacillus subtilis [23]): 7.21 mm; inhibition in vivo at 20 mg/kg (Rattus norvegicus [24]): 16.2%; zone of inhibition at 10 µg/mL (Bacillus subtilis [25]): 4.07 mm |
| Cc1cc(-c2nn3c(-c4ccoc4C)nnc3s2)c2ccccc2n1 | 13.5 mm | 6 mm | 20.34% | 11.35% | 19 mm | 17 mm | 7.23% | 6 mm | 16.8 mm | 6.04% | 26.3% | 5.84 mm | 17.4 mm | 7.1 mm | 17.1 mm | 17.9 mm | 12.6 mm | 11.8 mm | 13.7 mm | 10.5 mm | inhibition in vivo at 20 mg/kg (Rattus norvegicus [21]): 18.6%; zone of inhibition at 10 µg/mL (Escherichia coli [22]): 6.28 mm; zone of inhibition at 20 µg/mL (Bacillus subtilis [23]): 12.5 mm; inhibition in vivo at 20 mg/kg (Rattus norvegicus [24]): 13.4%; zone of inhibition at 10 µg/mL (Bacillus subtilis [25]): 7.38 mm |
